Laboratory results from PubChem BioAssay.
Unmarked numbers belong to inactive results. Records with an inconclusive call do not appear. Active and inactive are the calls of the source.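 How the source made its calls, unless noted: active means cell viability at or below a set limit in both duplicate runs, the limit being the all-compound median minus 4 SD (cut at about 23% in these data, passing the limit was not always enough); inconclusive means no clear call, values can overlap the other calls; inactive means the rest.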

Experiments:
[1] = S. cerevisiae growth inhibition in permissive medium (OD615), pilot counter-assay for S. cerevisiae lifespan shortening project, permissive growth control (AID 705;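 active means growth inhibition above 25% in both replicates, a cutoff set 3 SD above the mean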); conditions: OD615, 24 h, at 10 µM, active compounds read high
Outline: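 System: engineered DeaD yeast; Medium: permissive raffinose/galactose medium; Compound dosing: 10 µM single dose, 0.25% DMSO; Incubation: 4 h cell pre-growth, 24 h exposure at 30 °C; Technique: OD at 615 nm; Evaluation: growth inhibition from lowered OD615 after 24 h.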

[2] = S. cerevisiae growth inhibition in restrictive medium, OD615, pilot screen, restrictive growth control, yeast lifespan reduction project (AID 706;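 active means growth inhibition above a set limit, 3 SD over mean compound inhibition, in both replicates, cut at about 43% in these data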;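 further: modified DeaD lifespan yeast strain shifted to restrictive glucose medium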); conditions: OD615, 48 h, at 10 µM, active compounds read high
Outline: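 Material: modified S. cerevisiae; buffer or medium: CSMM-D glucose medium; doses: one concentration, 10 µM final, 0.25% DMSO; incubation: 48 h compound exposure at 30 °C; detection: optical density at 615 nm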

[3] = doxorubicin toxicity protection in MRP-1 cells – H69AR cells, CellTiter-Glo, duplicate, MRP-1 activator project, pilot screen (AID 807;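 active means viability increase at or above a cutoff of the median across tested compounds plus 3 SD, cut at about 8.5% in these data, passing the limit was not always enough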;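 further: compound pretreatment 18-22 h then 72 h combined with doxorubicin; 0% = doxorubicin alone and 100% = vehicle without doxorubicin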); conditions: H69AR viability with doxorubicin, CellTiter-Glo luminescence; at 10 µM; active compounds read high
[4] = viability of HCT116 without oncogenic beta-catenin – human colon tumor cells, pilot screen (AID 823); conditions: HCT116 beta-catenin knockout viability, CellTiter-Glo, 60 h; at 10 µM; active compounds read low;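 further: 0% = wells killed by 20 µM Hyamine and 100% = untreated DMSO cell wells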
[5] = viability of PTEN-null HCT116 cells – cell-based, HCT116 clonal line, CellTiter-Glo, pilot screen (AID 824;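 active means viability at or below 27.92% in each of two runs, the all-compound median minus 4 SD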;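 further: 0% = 20 µM Hyamine control and 100% = vehicle cell control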); conditions: HCT116 PTEN-deleted viability, 60 h, at 10 µM, active compounds read low
[6] = RAM pathway blockade in budding yeast – dse1pr::URA3 reporter, 5-FOA selection, pilot screen (AID 869;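 active means inhibition over a set limit, the all-compound mean plus 3 SD, in both replicate runs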;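 further: 0% = DMSO wells with no growth and 100% = 10 µM 1-NA-PP1 with full growth; RAM network block rescues cells from 5-FOA so hits raise OD615 growth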); conditions: S. cerevisiae dse1pr::URA3 5-FOA growth, OD615, 2 d; at 10 µM; active compounds read high; strain carries analog-sensitive mutant Cbk1 kinase
[7] = RAM signaling pathway blockade in yeast – S. cerevisiae, Pdr1DBD-CYC8 efflux-inhibited sensitized strain, primary screen (AID 1298;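 active means RAM network inhibition above 8.4% in each of two replicates, 3 SD over the compound average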;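 further: 0% = DMSO untreated cells without growth and 100% = 10 µM 1-NA-PP1 full growth; higher means more yeast growth rescued from 5-FOA killing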); conditions: S. cerevisiae cbk1-as DSE1-URA3 strain, 5-FOA growth OD615, 2 d; at 50 µM; active compounds read high

SMILES	growth inhibition [1]	growth inhibition [2]	viability increase [3]	viability [4]	viability [5]	inhibition [6]	RAM network inhibition [7]
CCOC(=O)C(C)Sc1nnc(Cn2c(=O)sc3ccccc32)n1-c1ccccc1 (stereo unspecified)	2.42%	-4.57%	-0.22%	95.6%	92.6%	1.81%	0.1%
CC(C)n1c(C(O)c2ccc3c(c2)OCO3)nc2ccccc21 (stereo unspecified)	-1.25%	0.5%	0.4%	94.8%	90.9%	0.905%	2.89%
CCOc1ccccc1C1C(C(=O)Nc2ccccc2OC)=C(C)Nc2nc(CCCO)nn21 (stereo unspecified)	-20.1%	-8.73%	-3.55%	89.5%	88%	1.01%	4.4%
CCOC(=O)CSc1nc2c(c(=O)n1-c1ccc(OC)cc1)SCC2	-4.98%	-0.425%	0.37%	99.5%	98.6%	1.04%	7.6%
O=C(NC1CCCC1)C(c1ccc(Cl)cc1)N1CCOCC1 (stereo unspecified)	-10.9%	-6.79%	1.37%	98.8%	93%	1.98%	2.55%
Cc1nc2sc(C(c3cccs3)N3CCN(Cc4ccccc4)CC3)c(O)n2n1 (stereo unspecified)	-7.44%	-19.6%	-1.47%	101%	89.8%	-0.06%	4.97%
Cc1ccc(S(=O)(=O)N2CCCC(C(=O)N(Cc3cccs3)C3CC3)C2)cc1 (stereo unspecified)	-7.06%	-14.9%	-0.66%	61.3%	71.5%	0.39%	7.4%
CCNc1nc(C)nc2c1oc1ccccc12	-8.28%	-30.6%	0.92%	101%	89.5%	1.81%	3.64%
COc1ccccc1NC(=O)CSc1nc2sc(C)c(C)c2c(=O)n1Cc1ccco1	9.68%	9.95%	-3.07%	91%	92%	2.17%	3.57%
CCOC(=O)c1cc2c(=O)n3ccccc3nc2n(CCCOC)c1=NC(=O)c1cccnc1	-0.71%	-4.29%	-4.22%	112%	93.7%	0.775%	3.03%
CCOC(=O)CSc1nccc(N(C)C)c1C#N	-5.06%	7.88%	1.04%	99%	100%	0.83%	4.81%
COc1cc(NS(=O)(=O)c2ccc3c(c2)oc(=O)n3C)cc(OC)c1OC	-3.74%	0.425%	-4.97%	41.9%	35.5%	-0.355%	2.41%
CCOC(=O)CSC1=C(C#N)C(c2ccc(C)s2)CC(=O)N1 (stereo unspecified)	-9.3%	-13.3%	-5.84%	15.9% (active)	16% (active)	1.54%	0.22%
Cn1c(=O)c2c(SCC(=O)N3CCC(Cc4ccccc4)CC3)nc(C3CC3)nc2n(C)c1=O	-0.44%	-9.93%	-1.06%	92.9%	88.1%	1.28%	0.47%
Cn1cccc1Cc1nnc(SCC(=O)NC2CCCC2)n1-c1ccc(F)cc1	1.76%	6.74%	-2.12%	104%	96.7%	0.675%	3.25%
CC1COC2C(O1)N(S(C)(=O)=O)CCN2S(C)(=O)=O (stereo unspecified)	-7.71%	-12.4%	0.34%	99.3%	101%	0.68%	2.6%
CCC(=O)N1CCc2cc(Br)cc(S(=O)(=O)N3CCN(C(=O)c4ccco4)CC3)c21	-4.72%	-21.7%	-1.56%	91.6%	95.4%	2.48%	1.88%
COc1cccc(-c2nc(CS(=O)(=O)CC(=O)NCc3ccccc3OC)c(C)o2)c1	5.72%	2.59%	-1.62%	95.9%	89.1%	1.55%	3.2%
